Screens (PubChem)
FLuc inh counter: Photinus pyralis luciferase inhibition counter-screen; 1.5% of 200,000 active; inhibition, % at 10 µM; AID 1006; ATPLite firefly luciferase biochemical luminescence, 10 min; P08659;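 active = inhibition above about 50% when tested at 10 µM, limit read from the data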
Target sequence (P08659 whole entry, looked up): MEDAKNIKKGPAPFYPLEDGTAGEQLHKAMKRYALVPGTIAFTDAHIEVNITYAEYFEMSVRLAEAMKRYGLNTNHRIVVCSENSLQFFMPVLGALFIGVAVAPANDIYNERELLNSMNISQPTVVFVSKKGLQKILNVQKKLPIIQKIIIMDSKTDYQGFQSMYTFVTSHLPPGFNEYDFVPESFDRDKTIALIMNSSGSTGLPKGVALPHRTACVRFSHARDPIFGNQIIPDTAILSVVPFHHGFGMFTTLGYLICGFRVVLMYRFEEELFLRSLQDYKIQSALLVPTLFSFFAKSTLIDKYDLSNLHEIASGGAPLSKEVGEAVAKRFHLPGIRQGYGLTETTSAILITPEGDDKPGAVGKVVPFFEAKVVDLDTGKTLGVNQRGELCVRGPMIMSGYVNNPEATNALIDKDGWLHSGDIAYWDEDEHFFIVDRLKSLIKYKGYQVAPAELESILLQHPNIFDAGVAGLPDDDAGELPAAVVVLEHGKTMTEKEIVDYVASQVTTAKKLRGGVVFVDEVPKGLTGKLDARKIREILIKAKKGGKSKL
PPC-1+TRAIL kill: compounds killing PPC-1 cancer cells with TRAIL present (potentiator screen, no TRAIL-free arm). PPC-1 cells + TRAIL, ATPLite viability luminescence. cell killing (% activity), % at 4 µM or 5 µM. AID 1443. 0.41% of 220,000 active;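 active = cell killing above 50% in the first pass at 4 µM, then a duplicate retest at 5 µM averaging 50% or more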
TRAIL sens C8: sensitizes caspase-8 expressing cells to TRAIL; NB7+C8 cells + TRAIL, ATPlite viability luminescence; inhibition (viability loss, TRAIL sensitization), % at 10 µM; 1% of 360,000 active;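 active = compounds causing at least 50% loss of cell viability in the single-dose screen, relative to plate controls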
FLuc act counter: firefly luciferase counter-screen for stimulation assays; P08659; ATPlite luciferase biochemical, luminescence, 10 min; 0 = ATP-free wells, 1 = DMSO control; activation factor at 10 µM; 200,000 tested, under 10 active; AID 1027;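 active = luciferase activation factor, scaled between plate controls, of at least 2 with compound at 10 µM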
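Assay system: Luciferase/luciferin detection reagent, cell-free biochemical luciferase assay / Also added: ATP substrate / Schedule: 10 min at ambient temperature / Measured by: luminescence measurement of luciferase light output / Benchmarks: low control with PBS replacing ATP, high control enzyme plus ATP without compound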
Hits are given with their value; n = inactive; x = no result shown. This is a sample that favours compounds with a hit; in the whole collection about 1.6% have one here.

SMILES	FLuc inh counter	PPC-1+TRAIL kill	TRAIL sens C8	FLuc act counter
Cc1cc(C)c(CN2CCN(C(=O)Cn3cnc4c(OCc5ccccc5)ncnc43)CC2)c(C)c1	x	x	n	x
CC(C)C[C@H](NC(=O)c1nc[nH]c1C(=O)N[C@@H](CC(C)C)C(=O)OCc1ccccc1)C(=O)OCc1ccccc1	x	x	52.0	x
CC(=O)OC[C@H]1O[C@@H](Oc2cc3ccc(=O)oc3cc2OC(C)=O)[C@H](OC(C)=O)[C@@H](OC(C)=O)[C@@H]1OC(C)=O	x	x	n	x
CC1CCC2(CC1)NC(=O)N(CC(=O)N1CCN(c3ccccc3)CC1)C2=O (configuration not stated)	x	x	n	x
Cc1ccc(/C=C/C(=O)Nc2ccncc2)o1	n	n	n	n
O=C(C1=NOC2(C1)C(=O)Nc1ccccc12)N1CCCCC1 (configuration not stated)	x	x	n	x
C(=N\N=C\c1cccs1)/c1cccs1	83.3	n	n	n
COc1cccc(NC(=O)n2ncc3c(C)cccc32)c1	x	x	53	x
CN1CCN(c2ccc3sc(-n4ccc5ccccc54)nc3c2)CC1	x	x	67.8	x
CN1CCN(C(=O)C2=NOC3(C2)C(=O)Nc2ccccc23)CC1 (configuration not stated)	x	x	52.1	x
O=C(NC1CCCc2c1cnn2-c1ccc(F)cc1F)c1ccccc1N1CCOCC1 (configuration not stated)	x	x	n	x
COC1=C(N)C(=O)c2nc(C)ccc2C1=O	x	x	91.0	x
C=CCSc1nnc(-c2ccc(Cl)cc2Cl)o1	59.3	n	n	n
O=C(Nc1ccc(Cc2ccncc2)cc1)c1ccc(Cl)c([N+](=O)[O-])c1	76.5	n	n	n
COc1ccc(/C=N/Nc2nccnc2Cl)cc1	70.0	n	n	n
CCN(CC)CCOC(=O)/C=C/c1ccccc1	x	n	n	x
O=C1C=C(Nc2ccc(F)cc2)c2ccccc2C1=O	x	x	58.3	x
CCCC(=O)Nc1ccc(C(=O)n2nnc3ccccc32)cc1	n	n	n	n
COc1nc(C)ccc1-c1noc(-c2ccccn2)n1	68.7	n	n	n
O=C(Nc1ccc2[nH]ncc2c1)c1ccc(F)cc1	x	x	n	x
CN(C)c1cccc(/C=C(\C#N)c2ccccc2)c1	x	n	49.5	x
CCC(CC)CN1CCC(CN2C(=S)NC[C@@H]2CC(C)C)CC1	x	x	n	x
Cc1ccc(Cl)cc1NC(=O)c1ccc(CSc2nnnn2C)cc1	n	n	n	n
C=Cc1ncc(OC)c2c1[nH]c1ccccc12	x	x	66	x
Cc1cnc(NC(=O)c2ccc3c(c2)OCCO3)s1	x	x	94	x
SMILES	FLuc inh counter	PPC-1+TRAIL kill	TRAIL sens C8	FLuc act counter
COc1ccccc1C/C(N)=N/OC(=O)c1ccc(C)c([N+](=O)[O-])c1	n	n	55	n
CC(NC(=O)CNC(=O)c1ccccc1Br)c1cccs1 (configuration not stated)	x	x	n	x
COCCCNC(=O)COC(=O)c1ccc(-c2nc3ccccc3s2)s1	n	n	n	n
COc1ccc(NC(=O)N(C)C[C@@H]2OCc3cnnn3CCCC(=O)N([C@@H](C)CO)C[C@H]2C)c(OC)c1	x	x	n	x
CC(C)(C)C(=O)COC(=O)c1cccc(NC(=O)c2ccco2)c1	n	n	n	n
CCN(CC)CC(C)(C)C(=O)/C=C/c1ccc(/C=C/C(=O)C(C)(C)CN(CC)CC)cc1	x	x	92	x
COc1ccc(C)cc1NC(=O)NCc1ccccc1F	68.1	n	n	n
COc1ccc(NC(=O)CN(C)C(=O)c2cc(CN3C(=O)c4ccccc4C3=O)ccc2OC)cc1	x	x	n	x
NC(=S)n1[nH]c(-c2ccc([N+](=O)[O-])cc2)c(N=Nc2ccc(Cl)cc2)c1=O	n	n	59	n
CC(=O)Nc1cccc(C(=O)OCC(=O)N2CCC(c3ccccc3)=N2)c1	x	x	n	x
Cc1c(C)c2ccc(OCC(=O)Nc3nccs3)cc2oc1=O	x	x	54.6	x
Cc1cccn2cc(-c3ccc(Cl)cc3)nc12	63.2	n	n	n
O=C(Nc1ccc2oc(-c3ccccc3)nc2c1)C1CCCO1 (configuration not stated)	50	n	n	n
Cc1nc(-c2ccc(NC(=O)c3ccccc3C)cc2)cs1	61.5	n	n	n
Cc1ccc(-n2c(C3CC3c3ccc(Cl)cc3)n[nH]c2=S)cc1 (configuration not stated)	n	n	58.7	n
CC(C)(C)c1ccc(NC(=O)COc2ccc(-n3ccnc3)cc2)cc1	n	n	n	n
CN1CCN(c2ccc(-c3cccc(NC(=O)COc4ccc(Cl)cc4)c3)nn2)CC1	x	x	62.3	x
CN1CCN(Cc2nc3ccccc3c(=O)n2Cc2nc(-c3cccc([N+](=O)[O-])c3)cs2)CC1	n	n	n	n
COc1ccc(-[n+]2c(C)cc(/C=C3\Sc4ccccc4N3C)cc2C)cc1	n	n	n	n
Cc1ccc(C(=O)Nc2ncc(C)s2)s1	x	x	78	x
CNC(=S)N/N=C/c1cccc(OCc2ccccc2F)c1	51.5	n	n	n
COCCn1c(C)cc(C2=NNC(=Nc3ccccc3)SC2)c1C	88.0	n	n	n
C[C@@]12C(=O)OC(=O)[C@]1(C)C1CCC2O1	x	x	64.7	x
O=C1C2C(C(=O)N1/N=C/c1ccc([N+](=O)[O-])o1)C1C=CC2C12CC2 (configuration not stated)	n	n	n	n
C[C@@H]1CN([C@H](C)CO)S(=O)(=O)c2ccc(Br)cc2O[C@H]1CN(C)C(=O)Cc1ccccn1	x	x	n	x
SMILES	FLuc inh counter	PPC-1+TRAIL kill	TRAIL sens C8	FLuc act counter
Cc1cc(C(=O)Nc2nc3ccc(Cl)cc3s2)nn1C	x	n	n	x
O=C(NOCc1ccccc1)c1ccc(Cl)cc1Cl	x	x	58	x
COc1cccc(/C=N/Nc2ncnc(Cl)c2N)c1O	68.5	60.4	59.4	n
Nc1nc(N)c2c(ccc3c2ccn3Cc2cccc([N+](=O)[O-])c2)n1	x	x	96.6	x
COc1ccc(-n2c(C)cc(/C=C3/SC(=O)N(CC(=O)N4CCOCC4)C3=O)c2C)cc1	n	n	n	n
O=C(Nc1ccc(NC(=O)c2cccs2)cc1)c1cccs1	x	x	n	x
O=C1C=C(Nc2ccccc2O)c2ccccc2C1=O	n	n	n	n
COc1ccc(/C=N/Nc2nccnc2Cl)c(OC)c1	52.2	n	n	n
Cc1ccc(/C=N/Nc2cccc3cccnc23)c(O)c1	59.5	n	n	n
CN1CCN(c2ccc(-c3cccc(NC(=O)COc4ccccc4)c3)nn2)CC1	x	x	64.4	x
COC(=O)c1ccc(-c2ccc(/C=N/N3C(=O)C4C5C=CC(C6CC56)C4C3=O)o2)cc1 (configuration not stated)	n	54.7	n	n
CCOC(=O)c1ccc(-c2ccc(C=O)o2)cc1	x	n	n	x
CCOc1ccc(-c2cnc3ccccc3n2)cc1	x	n	65.9	x
Cc1ccc(C(=O)NCCN(C)C)c(C)c1	n	n	n	n
Cc1cc(C)n(CCC(=O)N=Nc2c(O)[nH]c3ccc(Br)cc23)n1	x	n	n	x
O=C1c2c(O)ccc(O)c2C(=O)c2c(NCCNCCO)ccc(NCCNCCO)c21	x	x	82.4	x
Cc1ccc(C(=O)OC(C)C(=O)N(C)C2CCCCC2)cc1S(=O)(=O)N1CCCCC1 (configuration not stated)	x	x	n	x
